What was measured:
HeLa = assay: Inhibitory concentration in HeLa cells; format: functional, cell-based; conditions: Homo sapiens
Procedure, shortened: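 HeLa viability assay. Low-passage HeLa (passage 10–20) treated with compounds at 0, 1, 3, 10 and 100 µM; viability read out. Values given as mean with standard deviation, n = 4.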

ZR-75-1 = assay: Inhibitory concentration in ZR-75-1 cells; format: functional, cell-based; conditions: Homo sapiens
Procedure, shortened: (§1)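 XTT viability: MCF7 grown in DMEM/10% FBS with 10^-10 M insulin, 1 mM pyruvate, glutamine; ZR75-1 in RPMI/10% FBS with HEPES, 1 mM pyruvate, glutamine. 1000 cells/well seeded in triplicate, compounds at final 0, 1, 10 and 100 µM for 3 days. Then XTT (1 mg/mL) with 0.025 mM PMS added for 4 h. OD450 read, blank wells subtracted.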

Bcl-2-like protein 1 = Bcl-2-like protein 1 (Homo sapiens, UniProt Q07817); assay: Inhibitory concentration against Bcl-xl
MCF7S = assay: Inhibitory concentration in MCF-7 cells; format: functional, cell-based; conditions: Homo sapiens; procedure, shortened: as §1

Bcl-2-like protein 1, sequence (Q07817 whole entry): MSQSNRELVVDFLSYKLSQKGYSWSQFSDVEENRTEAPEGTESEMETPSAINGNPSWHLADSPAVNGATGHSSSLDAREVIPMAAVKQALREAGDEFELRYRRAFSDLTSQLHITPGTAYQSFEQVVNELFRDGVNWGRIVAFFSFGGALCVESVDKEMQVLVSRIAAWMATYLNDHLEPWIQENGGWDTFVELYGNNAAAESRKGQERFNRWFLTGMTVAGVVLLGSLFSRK

Row | SMILES | IC50 (HeLa) [µM] | IC50 (ZR-75-1) [µM] | IC50 (Bcl-2-like protein 1) [µM] | IC50 (MCF7S) [µM]
1 | O=C(O)c1cc(O)c(=O)c2cc(O)c(O)cc2c1 | 22.9 |  |  | 
2 | CCOC(=O)c1cc(O)c(=O)c2cc(O)c(O)cc2c1 | 51.5 | 50 |  | 
3 | COC(=O)c1cc(O)c(=O)c2cc(O)c(O)cc2c1 | 30 |  |  | 
4 | Cc1cc2c(C(C)C)c(O)c(O)c(C=O)c2c(O)c1-c1c(C)cc2c(C(C)C)c(O)c(O)c(C=O)c2c1O [GOSSYPOL] |  | 8.4 | 0.5 | 13.2
5 | COc1cc2cccc(OC)c(=O)c2c(OC)c1OC | > 100 |  |  | 
6 | COc1c(O)cc2cccc(OC)c(=O)c2c1OC | > 100 |  |  | 
7 | O=c1c(O)cccc2cc(O)c(O)c(O)c12 [PURPUROGALLIN] | 6.5 |  |  | 

— ChEMBL document CHEMBL1144902, “Discovery, characterization, and structure-activity relationships studies of proapoptotic polyphenols targeting B-cell lymphocyte/leukemia-2 proteins” (J Med Chem, 2003)
